This passage reports Normalization results from ChEMBL document CHEMBL1126043, “Novel thiazolidine-2,4-diones as potent euglycemic agents” (1992).

What all share (format): functional
In assay [1] the test system is Mus musculus. Put plainly: In vivo euglycemic activity (administered by oral gavage) in C57/6J-ob/ob mice measured by normalization of blood glucose levels at a dose of 5 mg/kg.
The subject of assay [2] is Mus musculus. Put plainly: In vivo euglycemic activity (administered by oral gavage) in C57/6J-ob/ob mice by normalization of blood glucose levels at a dose of 1 mg/kg. A digest of the protocol: (§1)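 Mice bled from retro-orbital sinus into tubes with 2% sodium heparin for baseline glucose, then dosed by oral gavage once daily for 4 days in 0.25% (w/v) methylcellulose in water, no pH adjustment (0.1 mL per 20 g). Bled 24 h after fourth dose. Samples centrifuged 2 min at 10000g. Plasma glucose measured by hexokinase UV method. Results scaled to vehicle (0%) and ciglitazone 50 mg/kg (100%).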

The subject of assay [3] is Mus musculus. In words: In vivo euglycemic activity (administered by oral gavage) in C57/6J-ob/ob mice by normalization of blood glucose levels at a dose of 0.5 mg/kg. The method in brief: as §1
The test system of assay [4] is Mus musculus. Put plainly: In vivo euglycemic activity (administered by oral gavage) in C57/6J-ob/ob mice by normalization of blood glucose levels at a dose of 10 mg/kg. The method in brief:
as §1

In assay [5] the test system is Mus musculus. In words: In vivo euglycemic activity of the compound (administered by oral gavage) in C57/6J-ob/ob mice is measured by normalization of blood glucose levels at a dose of 2.5(mg/kg). The method in brief: as §1

Compound `Cc1oc(-c2ccccc2)nc1CN(C)S(=O)(=O)c1ccc(CC2SC(=O)NC2=O)cc1` (centres undefined) gave a Normalization in assay [1] of 9%.
Take `Cc1ccc(-c2nc(CCC(=O)c3ccc(CC4SC(=O)NC4=O)s3)c(C)o2)cc1` (centres undefined): the Normalization in assay [2] came out at 100%; in assay [3] it was 27%.
The compound `Cc1oc(-c2ccccc2)nc1CCCc1ccc(CC2SC(=O)NC2=O)cc1` (centres undefined) yielded a Normalization in assay [3] of 37%.
Compound `Cc1oc(-c2ccccc2)nc1CC(=O)N(C)c1ccc(CC2SC(=O)NC2=O)cc1` (centres undefined) displayed a Normalization in assay [1] of 9%.
Same read-out and setting: with `Cc1oc(-c2ccccc2)nc1CC/C(=N\OCc1ccccc1)c1ccc(CC2SC(=O)NC2=O)cc1` (centres undefined) the figure was 17%.
Take `O=C1NC(=O)C(Cc2ccc(C(=O)/C=C/c3ccccc3C(F)(F)F)cc2)S1` (centres undefined): the figures for the Normalization in assay [1] and in assay [4] were 39% and 57%, respectively.
`CCOC(=O)c1ccc(/C=C/C(=O)c2ccc(CC3SC(=O)NC3=O)cc2)cc1` (centres undefined): the Normalization in assay [4] stood at 4%.
With `Cc1oc(-c2ccccc2)nc1CN(C)C(=O)c1ccc(CC2SC(=O)NC2=O)cc1` (centres undefined), the Normalization is 0% in assay [5] and 83% in assay [1].
Turning to `Cc1ccc(-c2nc(CCC(=O)c3ccc(/C=C4\SC(=O)NC4=O)cc3)c(C)o2)cc1`, the values for the Normalization in assay [2] and in assay [3] were 0% and 27%, respectively.
With `O=C1NC(=O)C(Cc2ccc(C(O)CCc3ccccn3)cc2)S1` (centres undefined), the Normalization in assay [4] amounted to 13%.
`O=C1NC(=O)C(Cc2ccc(C(=O)CCc3ccc(OCc4ccccc4)cc3)cc2)S1` (centres undefined) had a Normalization in assay [4] of 45%.
The same measure, in the same setting: with `Cc1ccccc1/C=C/C(=O)c1ccc(CC2SC(=O)NC2=O)cc1` (centres undefined) the figure was 21%; with `COc1ccc(CCC(=O)c2ccc(CC3SC(=O)NC3=O)cc2)cc1` (centres undefined), 50%.
`Cc1nc(-c2ccccc2)sc1CCC(=O)c1ccc(CC2SC(=O)NC2=O)cc1` (centres undefined): the figures for the Normalization in assay [5] and in assay [1] were 33% and 75%, respectively.
Turning to `COc1ccc(/C=C/C(=O)c2ccc(CC3SC(=O)NC3=O)cc2)cc1` (centres undefined), the Normalization is listed as 0% in assay [1] and 68% in assay [4].
`O=C1NC(=O)C(Cc2ccc(C(=O)/C=C/c3ccccc3Cc3ccccc3)cc2)S1` (centres undefined) showed a Normalization in assay [4] of 56%.
Still for that read-out and setting: in the case of `O=C1NC(=O)C(Cc2ccc(C(=O)/C=C/c3nc4ccccc4s3)cc2)S1` (centres undefined) it was 0%.
With `Cc1oc(-c2ccc(C(F)(F)F)cc2)nc1CCC(=O)c1ccc(CC2SC(=O)NC2=O)s1` (centres undefined), the Normalization in assay [2] was found to be 78%; in assay [3], 27%.
In turn, `Cc1oc(-c2ccccc2)nc1CNS(=O)(=O)c1ccc(CC2SC(=O)NC2=O)cc1` (centres undefined) registered a Normalization in assay [1] of 0%.
Regarding `Cc1oc(-c2ccccc2)nc1/C=C/C(=O)c1ccc(CC2SC(=O)NC2=O)cc1` (centres undefined), the values for the Normalization in assay [1] and in assay [4] were 100% and 59%, respectively.
For `O=C1NC(=O)C(Cc2ccc(C(=O)CCc3ccc(-c4ccccc4)cc3)cc2)S1` (centres undefined) the same measures were 54% and 71%.
`O=C1NC(=O)C(Cc2ccc(C(=O)/C=C/c3ccc(Br)cc3)cc2)S1` (centres undefined) displayed a Normalization in assay [4] of 28%.
As to `O=C1NC(=O)C(Cc2ccc(C(=O)/C=C/c3cccc(Cl)c3)cc2)S1` (centres undefined), in assay [4], the Normalization is reported as 4%.
The compound `Cc1oc(-c2ccccc2)nc1CCSc1ccc(CC2SC(=O)NC2=O)cc1` (centres undefined) displayed a Normalization in assay [3] of 0%.
With `Cc1oc(-c2ccc(C(F)(F)F)cc2)nc1CCC(=O)c1ccc(/C=C2\SC(=O)NC2=O)cc1`, the Normalization in assay [2] is recorded as 58%; in assay [3], 28%.
`O=C1NC(=O)C(Cc2ccc(C(=O)CCc3ccco3)cc2)S1` (centres undefined) returned a Normalization in assay [4] of 24%.
As to `Cc1oc(-c2ccc3ccccc3c2)nc1CCC(=O)c1ccc(/C=C2\SC(=O)NC2=O)cc1`, the Normalization in assay [2] was 90%; in assay [3], 38%.
Compound `COc1ccccc1CCC(=O)c1ccc(CC2SC(=O)NC2=O)cc1` (centres undefined) displayed a Normalization in assay [4] of 0%.
With `Cc1ccc(-c2nc(CCC(=O)c3ccc(/C=C4\SC(=O)NC4=O)cc3)co2)cc1`, the Normalization in assay [2] is on record as 53%.
`COc1ccc(-c2nc(CCC(=O)c3ccc(CC4SC(=O)NC4=O)cc3)c(C)o2)cc1` (centres undefined): the Normalization stood at 95% in assay [2] and 43% in assay [3].
Compound `Cc1oc(-c2ccc3ccccc3c2)nc1CCC(=O)c1ccc(CC2SC(=O)NC2=O)cc1` (centres undefined) registered a Normalization in assay [2] of 39%.
As to `CO/N=C(\CCc1nc(-c2ccccc2)oc1C)c1ccc(CC2SC(=O)NC2=O)cc1` (centres undefined), the Normalization in assay [1] is 100%; in assay [2] it was 0%.
Consider `Cc1cc(-c2nc(CCC(=O)c3ccc(CC4SC(=O)NC4=O)cc3)c(C)o2)cc(C)c1O` (centres undefined), for which the Normalization is on record as 100% in assay [2] and 30% in assay [3].
Take `Cc1oc(-c2ccccc2)nc1CCC(O)c1ccc(CC2SC(=O)NC2=O)s1` (centres undefined): the Normalization in assay [1] amounted to 100%; in assay [2], 23%.
Turning to `O=C1NC(=O)C(Cc2ccc(C(=O)Cc3ccccc3)cc2)S1` (centres undefined), the Normalization in assay [4] stood at 0%.
`CCN(C(=O)Cc1nc(-c2ccccc2)oc1C)c1ccc(CC2SC(=O)NC2=O)cc1` (centres undefined) yielded a Normalization in assay [1] of 25%.
Regarding `Cc1ccc(-c2nc(CCC(=O)c3ccc(/C=C4\SC(=O)NC4=O)cc3)c(C)o2)o1`, the values for the Normalization in assay [2] and in assay [3] were 76% and 1%, respectively.
The compound `Cc1oc(-c2ccc(O)cc2)nc1CCC(=O)c1ccc(CC2SC(=O)NC2=O)cc1` (centres undefined) gave a Normalization in assay [2] of 0%.
On to `O=C1NC(=O)C(Cc2ccc(C(O)CCc3ccccc3)cc2)S1` (centres undefined), for which the results for the Normalization in assay [1] and in assay [4] were 47% and 89%, respectively.
As for `Cc1oc(-c2ccccc2)nc1CC/C(=N\O)c1ccc(CC2SC(=O)NC2=O)cc1` (centres undefined), the figures for the Normalization in assay [1], in assay [2] and in assay [3] were 100%, 99% and 0%, respectively.
`O=C1NC(=O)C(Cc2ccc(C(=O)CCCc3ccccc3)cc2)S1` (centres undefined) yielded a Normalization in assay [4] of 26%.
In turn, `Cc1oc(-c2ccccc2)nc1CN(C(=O)c1ccc(CC2SC(=O)NC2=O)cc1)c1ccccc1` (centres undefined) came in with a Normalization in assay [1] of 23%.
The compound `Cc1oc(-c2cccs2)nc1CCC(=O)c1ccc(/C=C2\SC(=O)NC2=O)cc1` yielded a Normalization in assay [2] of 100%.
In the case of `Cc1oc(-c2ccccc2)nc1CCS(=O)(=O)c1ccc(CC2SC(=O)NC2=O)cc1` (centres undefined), the Normalization worked out at 69% in assay [1] and 11% in assay [2].
As for `COc1ccc(-c2nc(CCC(=O)c3ccc(/C=C4\SC(=O)NC4=O)cc3)c(C)o2)cc1`, the Normalization in assay [2] amounted to 62%.
For the compound `CN(C)c1ccc(/C=C/C(=O)c2ccc(CC3SC(=O)NC3=O)cc2)cc1` (centres undefined), the Normalization in assay [4] amounted to 17%.
On to `Cc1oc(-c2ccccc2)nc1CN(c1ccccc1)S(=O)(=O)c1ccc(CC2SC(=O)NC2=O)cc1` (centres undefined), for which the Normalization in assay [5] worked out at 32%.
`O=C1NC(=O)C(Cc2ccc(C(=O)/C=C/c3ccccc3Cl)cc2)S1` (centres undefined): the Normalization in assay [1] is 65%; in assay [4] it was 44%.
In turn, `O=C1NC(=O)C(Cc2ccc(C(=O)/C=C/c3ccco3)cc2)S1` (centres undefined) returned a Normalization in assay [4] of 65%.
In turn, `Cc1oc(-c2ccco2)nc1CCC(=O)c1ccc(/C=C2\SC(=O)NC2=O)cc1` displayed a Normalization in assay [2] of 55%.
Still for that read-out and setting: in the case of `Cc1oc(-c2ccco2)nc1CCC(=O)c1ccc(CC2SC(=O)NC2=O)cc1` (centres undefined) it was 61%.
`CCc1ccc(CCC(=O)c2ccc(CC3SC(=O)NC3=O)cc2)nc1` (centres undefined): the Normalization in assay [1] was determined as 0%; in assay [4], 41%.
